Legend:
HCT-116 = experiment: Antiproliferative activity against human HCT116 cells after 72 hrs by SRB assay; format: functional, cell-based; settings: HCT-116, 72 h
MDA-MB-231 = experiment: Antiproliferative activity against human MDA-MB-231 cells after 72 hrs by SRB assay; format: functional, cell-based; settings: MDA-MB-231, 72 h
SNU-638 = experiment: Antiproliferative activity against human SNU638 cells after 72 hrs by SRB assay; format: functional, cell-based; settings: SNU-638, 72 h
[1] = molecular target: T1, Phosphatidylinositol 4,5-bisphosphate 3-kinase catalytic subunit alpha isoform (Homo sapiens, UniProt P42336); experiment: Inhibition of recombinant human PI3K-alpha using PIP2:3PS as substrate preincubated for 15 mins followed by ATP addition measured after 1 hr by ADP-Glo assay
T1 sequence (P42336 whole entry, canonical isoform): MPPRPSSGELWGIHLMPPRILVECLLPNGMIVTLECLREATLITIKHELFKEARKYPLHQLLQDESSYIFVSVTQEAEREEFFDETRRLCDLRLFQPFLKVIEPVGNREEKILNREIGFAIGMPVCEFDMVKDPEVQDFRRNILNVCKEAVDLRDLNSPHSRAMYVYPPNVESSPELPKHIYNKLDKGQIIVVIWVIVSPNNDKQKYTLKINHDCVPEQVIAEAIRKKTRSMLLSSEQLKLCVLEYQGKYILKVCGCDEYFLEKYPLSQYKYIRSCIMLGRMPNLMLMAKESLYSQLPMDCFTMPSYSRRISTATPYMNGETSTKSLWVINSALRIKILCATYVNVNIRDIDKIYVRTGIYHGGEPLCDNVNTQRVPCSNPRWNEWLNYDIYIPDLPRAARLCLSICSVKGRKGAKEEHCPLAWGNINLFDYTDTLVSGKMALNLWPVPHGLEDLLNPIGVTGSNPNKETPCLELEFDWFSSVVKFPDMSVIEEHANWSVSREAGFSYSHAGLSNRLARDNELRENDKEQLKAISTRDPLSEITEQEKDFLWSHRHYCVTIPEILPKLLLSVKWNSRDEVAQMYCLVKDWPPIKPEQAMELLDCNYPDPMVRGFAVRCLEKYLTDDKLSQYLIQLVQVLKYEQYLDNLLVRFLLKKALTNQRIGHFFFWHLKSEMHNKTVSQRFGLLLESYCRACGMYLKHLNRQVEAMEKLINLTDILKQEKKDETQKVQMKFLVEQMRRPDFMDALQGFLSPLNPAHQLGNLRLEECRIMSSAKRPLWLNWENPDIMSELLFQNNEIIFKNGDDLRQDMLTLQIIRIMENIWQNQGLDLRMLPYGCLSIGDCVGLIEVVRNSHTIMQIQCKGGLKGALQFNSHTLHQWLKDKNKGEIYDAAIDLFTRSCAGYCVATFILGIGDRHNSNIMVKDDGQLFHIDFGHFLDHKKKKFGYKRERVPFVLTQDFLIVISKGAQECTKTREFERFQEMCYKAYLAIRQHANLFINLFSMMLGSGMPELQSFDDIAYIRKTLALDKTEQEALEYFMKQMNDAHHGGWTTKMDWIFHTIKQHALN
How it was run: (§1)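 Luminescent ADP-production readout (PI3K-Glo Class I kit). Enzymes p110α/p85α, p110β/p85α, p120γ or p110δ/p85α diluted in reaction buffer with lipid substrate, preincubated with serially diluted compound 15 min at room temperature. ADP-Glo reagent 40 min, then detection reagent 40 min. IC50 by normalized nonlinear dose-response fit.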

[2] = molecular target: Phosphatidylinositol 4,5-bisphosphate 3-kinase catalytic subunit beta isoform (Homo sapiens, UniProt P42338); experiment: Inhibition of recombinant human PI3K-beta using PIP2:3PS as substrate preincubated for 15 mins followed by ATP addition measured after 1 hr by ADP-Glo assay; how it was run: as §1
Phosphatidylinositol 4,5-bisphosphate 3-kinase catalytic subunit beta isoform, sequence (P42338 whole entry, canonical isoform): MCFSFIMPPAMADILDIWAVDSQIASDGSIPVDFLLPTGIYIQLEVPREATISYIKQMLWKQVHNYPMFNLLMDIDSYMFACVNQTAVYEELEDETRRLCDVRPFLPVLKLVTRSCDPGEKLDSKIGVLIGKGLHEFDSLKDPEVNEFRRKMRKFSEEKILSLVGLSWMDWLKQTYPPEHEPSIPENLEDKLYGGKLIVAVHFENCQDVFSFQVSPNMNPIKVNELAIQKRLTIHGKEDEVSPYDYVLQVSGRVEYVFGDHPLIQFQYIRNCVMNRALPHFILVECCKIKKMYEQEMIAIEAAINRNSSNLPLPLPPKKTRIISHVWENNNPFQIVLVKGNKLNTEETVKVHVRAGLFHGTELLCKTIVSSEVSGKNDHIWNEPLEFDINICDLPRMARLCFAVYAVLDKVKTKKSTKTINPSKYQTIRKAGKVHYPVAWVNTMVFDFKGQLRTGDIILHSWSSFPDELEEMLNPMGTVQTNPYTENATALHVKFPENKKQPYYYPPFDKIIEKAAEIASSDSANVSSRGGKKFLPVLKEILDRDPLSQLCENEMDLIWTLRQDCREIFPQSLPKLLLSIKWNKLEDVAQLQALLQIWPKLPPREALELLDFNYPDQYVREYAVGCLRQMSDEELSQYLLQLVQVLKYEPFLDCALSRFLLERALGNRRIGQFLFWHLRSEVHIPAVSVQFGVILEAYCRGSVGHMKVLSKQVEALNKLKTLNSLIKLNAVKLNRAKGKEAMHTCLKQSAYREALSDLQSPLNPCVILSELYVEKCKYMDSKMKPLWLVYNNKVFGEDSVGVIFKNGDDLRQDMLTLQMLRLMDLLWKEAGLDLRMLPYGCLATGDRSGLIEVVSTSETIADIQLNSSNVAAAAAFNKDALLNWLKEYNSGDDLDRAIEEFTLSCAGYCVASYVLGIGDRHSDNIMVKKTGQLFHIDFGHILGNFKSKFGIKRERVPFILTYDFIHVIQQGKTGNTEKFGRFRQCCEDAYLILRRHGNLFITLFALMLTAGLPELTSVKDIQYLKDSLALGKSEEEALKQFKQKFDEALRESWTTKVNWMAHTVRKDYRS

[3] = molecular target: Phosphatidylinositol 4,5-bisphosphate 3-kinase catalytic subunit gamma isoform (Homo sapiens, UniProt P48736); experiment: Inhibition of recombinant human PI3K-gamma using PIP2:3PS as substrate preincubated for 15 mins followed by ATP addition measured after 1 hr by ADP-Glo assay; how it was run: as §1
Phosphatidylinositol 4,5-bisphosphate 3-kinase catalytic subunit gamma isoform, sequence (P48736 whole entry, canonical isoform): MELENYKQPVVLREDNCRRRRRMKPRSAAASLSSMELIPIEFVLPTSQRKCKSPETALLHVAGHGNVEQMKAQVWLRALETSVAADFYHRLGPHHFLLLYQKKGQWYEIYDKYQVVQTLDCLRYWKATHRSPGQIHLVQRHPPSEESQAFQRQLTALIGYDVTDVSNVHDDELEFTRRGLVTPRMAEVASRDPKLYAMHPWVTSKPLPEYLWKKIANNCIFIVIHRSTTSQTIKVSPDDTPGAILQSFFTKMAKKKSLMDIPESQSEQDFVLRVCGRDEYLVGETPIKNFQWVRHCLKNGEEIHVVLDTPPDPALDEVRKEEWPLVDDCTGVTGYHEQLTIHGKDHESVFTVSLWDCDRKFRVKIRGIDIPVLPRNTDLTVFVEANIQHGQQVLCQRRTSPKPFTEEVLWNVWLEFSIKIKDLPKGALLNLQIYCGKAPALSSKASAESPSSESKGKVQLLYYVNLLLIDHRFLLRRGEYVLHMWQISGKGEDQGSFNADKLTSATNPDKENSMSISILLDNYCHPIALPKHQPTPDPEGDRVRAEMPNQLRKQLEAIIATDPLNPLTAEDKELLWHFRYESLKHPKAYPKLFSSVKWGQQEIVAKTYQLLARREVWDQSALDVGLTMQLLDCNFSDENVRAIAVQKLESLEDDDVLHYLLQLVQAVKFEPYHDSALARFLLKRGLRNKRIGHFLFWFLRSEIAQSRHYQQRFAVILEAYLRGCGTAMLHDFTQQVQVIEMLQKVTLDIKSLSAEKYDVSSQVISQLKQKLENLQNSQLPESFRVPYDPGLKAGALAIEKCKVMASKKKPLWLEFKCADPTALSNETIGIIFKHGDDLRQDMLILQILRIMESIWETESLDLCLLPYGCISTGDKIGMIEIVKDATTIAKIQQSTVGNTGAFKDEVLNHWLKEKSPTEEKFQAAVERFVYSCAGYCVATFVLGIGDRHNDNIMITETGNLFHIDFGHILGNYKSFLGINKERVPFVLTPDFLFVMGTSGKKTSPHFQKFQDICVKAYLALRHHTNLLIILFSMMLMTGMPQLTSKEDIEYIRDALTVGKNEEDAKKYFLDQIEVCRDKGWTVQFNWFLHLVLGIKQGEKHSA

Homo sapiens [4] = species on record: Homo sapiens; experiment: Selectivity ratio of IC50 for recombinant human PI3K-beta to IC50 for recombinant human PI3K-alpha
How it was run: (§2)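 Ratios derived from isoform IC50 values obtained in the ADP-Glo lipid-kinase assay: each enzyme preincubated 15 min with compound and lipid substrate, reaction started with ATP (250 µM stock), 1 h at room temperature, luminescence read and IC50 fitted by normalized nonlinear regression.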

Homo sapiens [5] = species on record: Homo sapiens; experiment: Selectivity ratio of IC50 for recombinant human PI3K-gamma to IC50 for recombinant human PI3K-alpha; how it was run: as §2
MRC5 = experiment: Antiproliferative activity against human MRC5 cells after 72 hrs by SRB assay; format: cell-based; settings: MRC5, 72 h
How it was run: (§3)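 Normal human cells (MRC5, HUVEC) exposed to graded compound concentrations for 72 h at 37 °C, 5% CO2, fixed with 10% TCA and stained by SRB. IC50 obtained by non-linear regression of percent growth against concentration.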

HUVEC = experiment: Antiproliferative activity against HUVEC after 72 hrs by SRB assay; format: cell-based; settings: Homo sapiens; how it was run: as §3
[6] = molecular target: T2, Phosphatidylinositol 4,5-bisphosphate 3-kinase catalytic subunit delta isoform (Homo sapiens, UniProt O00329); experiment: Inhibition of recombinant human PI3K-delta using PIP2:3PS as substrate preincubated for 15 mins followed by ATP addition measured after 1 hr by ADP-Glo assay; how it was run: as §1
T2 sequence (O00329 whole entry): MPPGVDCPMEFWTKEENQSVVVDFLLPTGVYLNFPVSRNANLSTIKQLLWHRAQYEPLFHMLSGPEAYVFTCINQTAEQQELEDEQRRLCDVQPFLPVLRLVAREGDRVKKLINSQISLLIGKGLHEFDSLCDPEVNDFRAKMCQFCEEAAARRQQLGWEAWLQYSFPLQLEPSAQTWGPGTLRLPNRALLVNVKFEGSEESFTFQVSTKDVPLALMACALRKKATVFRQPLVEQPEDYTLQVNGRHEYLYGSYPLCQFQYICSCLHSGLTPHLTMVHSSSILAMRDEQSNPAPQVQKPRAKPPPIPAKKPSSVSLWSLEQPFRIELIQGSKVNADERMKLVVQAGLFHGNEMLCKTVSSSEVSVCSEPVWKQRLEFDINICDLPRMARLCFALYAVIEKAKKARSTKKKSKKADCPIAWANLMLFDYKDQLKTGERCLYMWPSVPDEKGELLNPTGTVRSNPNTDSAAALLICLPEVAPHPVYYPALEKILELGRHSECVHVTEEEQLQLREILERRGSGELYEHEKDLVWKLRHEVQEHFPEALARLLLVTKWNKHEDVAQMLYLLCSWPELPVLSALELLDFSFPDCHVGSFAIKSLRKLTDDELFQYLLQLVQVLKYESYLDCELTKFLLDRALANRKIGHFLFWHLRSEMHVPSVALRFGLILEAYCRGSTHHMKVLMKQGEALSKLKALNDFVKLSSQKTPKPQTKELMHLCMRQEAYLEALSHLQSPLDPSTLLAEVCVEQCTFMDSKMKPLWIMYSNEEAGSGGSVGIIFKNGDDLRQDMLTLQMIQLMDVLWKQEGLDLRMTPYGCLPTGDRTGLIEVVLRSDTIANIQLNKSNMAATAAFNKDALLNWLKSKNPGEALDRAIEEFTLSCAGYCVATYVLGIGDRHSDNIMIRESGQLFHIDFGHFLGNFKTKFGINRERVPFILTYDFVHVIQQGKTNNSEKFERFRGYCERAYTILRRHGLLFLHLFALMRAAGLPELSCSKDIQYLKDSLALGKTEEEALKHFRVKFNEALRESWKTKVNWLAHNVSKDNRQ

Homo sapiens [7] = species on record: Homo sapiens; experiment: Selectivity ratio of IC50 for recombinant human PI3K-delta to IC50 for recombinant human PI3K-alpha; how it was run: as §2
[8] = molecular target: T1, Phosphatidylinositol 4,5-bisphosphate 3-kinase catalytic subunit alpha isoform; experiment: Inhibition of PI3K-alpha in human HCT116 cells assessed as reduction in Akt phosphorylation at Thr-308 residue by Western blot analysis; format: cell-based
How it was run: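 Equal protein amounts separated by 10% SDS-PAGE, transferred to PVDF, probed with the indicated antibodies; β-actin as internal control.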

IC50 (HCT-116) | IC50 (MDA-MB-231) | IC50 (SNU-638) | Structure (SMILES) | further results
2.22 µM | 5.49 µM | 6.96 µM | COc1ncc(-c2ccc3c(c2)N(Cc2ccncc2)C(=O)CO3)cc1NS(=O)(=O)c1ccc(F)cc1F | 
0.58 µM | 0.49 µM | 0.52 µM | COc1ncc(-c2ccc3c(c2)N(CCCN2CCOCC2)C(=O)CO3)cc1NS(=O)(=O)c1ccc(F)cc1F | IC50 [1]: 0.0267 µM; IC50 [2]: 0.382 µM; IC50 [3]: 0.185 µM; Ratio IC50 (Homo sapiens [4]): 14.3; Ratio IC50 (Homo sapiens [5]): 7; IC50 (MRC5): 32.8 µM; IC50 (HUVEC): 15.6 µM; IC50 [6]: 0.425 µM; Ratio IC50 (Homo sapiens [7]): 15.9; inhibition [8]: Dose-dependent effect
6.18 µM | 8.26 µM | 7.39 µM | COc1ncc(-c2ccc3c(c2)N=C(N2CCN(CCO)CC2)CO3)cc1NS(=O)(=O)c1ccc(F)cc1F | 
3.26 µM | 4.78 µM | 4.97 µM | COc1ncc(-c2ccc3c(c2)N=C(N2CCN(CCCO)CC2)CO3)cc1NS(=O)(=O)c1ccc(F)cc1F | 
4.62 µM | 4.23 µM | 5.01 µM | CCCCS(=O)(=O)Nc1cc(-c2ccc3c(c2)N(CCCN2CCOCC2)C(=O)CO3)cnc1OC | 
42.6 µM | 47.9 µM | 44.3 µM | CCCCS(=O)(=O)Nc1cc(-c2ccc3c(c2)N(CCCn2ccccc2=O)C(=O)CO3)cnc1OC | 
4.23 µM | 12.4 µM | 6.76 µM | COc1ncc(-c2ccc3c(c2)N(CCCn2ccccc2=O)C(=O)CO3)cc1NS(=O)(=O)c1ccc(F)cc1F | 
1.24 µM | 4.98 µM | 7.84 µM | COc1ncc(-c2ccc3c(c2)N(Cc2ccc(F)cc2)C(=O)CO3)cc1NS(=O)(=O)c1ccc(F)cc1F | 
33.6 µM | 37.9 µM | 36.2 µM | CCCCS(=O)(=O)Nc1cc(-c2ccc3c(c2)N(CCCn2cccn2)C(=O)CO3)cnc1OC | 
 | 0.56 µM |  | Cn1c(=O)n(-c2ccc(C(C)(C)C#N)cc2)c2c3cc(-c4cnc5ccccc5c4)ccc3ncc21 [DACTOLISIB] | 
18.6 µM | 22.8 µM | 24.9 µM | COC(=O)CCN1CCN(C2=Nc3cc(-c4cnc(OC)c(NS(=O)(=O)c5ccc(F)cc5F)c4)ccc3OC2)CC1 | 
8.43 µM | 9.35 µM | 8.97 µM | CCCCS(=O)(=O)Nc1cc(-c2ccc3c(c2)N(CCCN(C)C)C(=O)CO3)cnc1OC | 
23.5 µM | 43.8 µM | 41.9 µM | CCCCS(=O)(=O)Nc1cc(-c2ccc3c(c2)N(CCC(=O)N2CCOCC2)C(=O)CO3)cnc1OC | 
41.4 µM | 37.9 µM | 46.5 µM | CCCCS(=O)(=O)Nc1cc(-c2ccc3c(c2)N(Cc2ccncc2)C(=O)CO3)cnc1OC | 
32.9 µM | 40.4 µM | 32.7 µM | CCCCS(=O)(=O)Nc1cc(-c2ccc3c(c2)N(CCCn2ccnc2)C(=O)CO3)cnc1OC | 
14.6 µM | 13.8 µM | 17.6 µM | CCCCS(=O)(=O)Nc1cc(-c2ccc3c(c2)N(CCCN(CC)CC)C(=O)CO3)cnc1OC | 
3.18 µM | 3.26 µM | 5.77 µM | COc1ncc(-c2ccc3c(c2)N(CCC(=O)N2CCOCC2)C(=O)CO3)cc1NS(=O)(=O)c1ccc(F)cc1F | 
14.5 µM | 17.2 µM | 21.4 µM | CCOC(=O)CN1CCN(C2=Nc3cc(-c4cnc(OC)c(NS(=O)(=O)c5ccc(F)cc5F)c4)ccc3OC2)CC1 | 

Structure (SMILES) | IC50 (HCT-116) | IC50 (MDA-MB-231) | IC50 (SNU-638) | further results
CCCCS(=O)(=O)Nc1cc(-c2ccc3c(c2)N(CCN2CCOCC2)C(=O)CO3)cnc1OC | 15.8 µM | 19.5 µM | 20.4 µM | 
COc1ncc(-c2ccc3c(c2)N(CCN2CCOCC2)C(=O)CO3)cc1NS(=O)(=O)c1ccc(F)cc1F | 2.4 µM | 1.82 µM | 2.38 µM | 

From ChEMBL document CHEMBL4229415, “Design, synthesis and biological evaluation of novel series of 2H-benzo[b][1,4]oxazin-3(4H)-one and 2H-benzo[b][1,4]oxazine scaffold derivatives as PI3Kα inhibitors” (Bioorg Med Chem, 2018)
